# Sampled rows, rich in hits. Any-hit rate of the full collection: about 1.8%.
# iPSC survival up: hiPSC single-cell survival enhancement; ATPlite luminescence; 100% = ROCK inhibitor wells, 0% = DMSO; AID 602274; 0.044% of 360,000 active; survival enhancement, % at 20 µM; in the data active = survival enhancement above about 18%;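 note: cells exposed to compounds for 16 hours before the ATP read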
# PPC-1+TRAIL kill: compounds killing PPC-1 cancer cells with TRAIL present (potentiator screen, no TRAIL-free arm); PPC-1 cells + TRAIL, ATPLite viability luminescence; cell killing (% activity), % at 4 µM or 5 µM; 0.41% of 220,000 active; AID 1443;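 active = cell killing above 50% in the first pass at 4 µM, then a duplicate retest at 5 µM averaging 50% or more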;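 note: plate controls were cells with TRAIL plus DMSO for no effect and medium-only wells lacking cells for full effect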
# MIN6 prolif: inducers of beta-cell replication in MIN6 cells. MIN6 cells proliferation, ATPlite luminescence, 48 h; cells starved in 0.2% serum; 100% = growth in 10% serum. 0.29% of 330,000 active. proliferation, % at 10 µM;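 active = compounds whose signal lies at least 3.5 SD above the mean of all wells on their plate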;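 note: 0% = DMSO-treated cells in low-serum medium and 100% = 10% serum control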
# FLuc stim CS: affects firefly luciferase, flagging false hits in luciferase stimulation screens; P08659; ATPlite luciferase biochemical, luminescence, 10 min; 0 = ATP-free wells, 1 = DMSO control; activation factor at 10 µM; 200,000 tested, under 10 active; AID 1027;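 active = luciferase activation factor, scaled between plate controls, of at least 2 with compound at 10 µM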
# Target sequence (P08659 whole entry, looked up): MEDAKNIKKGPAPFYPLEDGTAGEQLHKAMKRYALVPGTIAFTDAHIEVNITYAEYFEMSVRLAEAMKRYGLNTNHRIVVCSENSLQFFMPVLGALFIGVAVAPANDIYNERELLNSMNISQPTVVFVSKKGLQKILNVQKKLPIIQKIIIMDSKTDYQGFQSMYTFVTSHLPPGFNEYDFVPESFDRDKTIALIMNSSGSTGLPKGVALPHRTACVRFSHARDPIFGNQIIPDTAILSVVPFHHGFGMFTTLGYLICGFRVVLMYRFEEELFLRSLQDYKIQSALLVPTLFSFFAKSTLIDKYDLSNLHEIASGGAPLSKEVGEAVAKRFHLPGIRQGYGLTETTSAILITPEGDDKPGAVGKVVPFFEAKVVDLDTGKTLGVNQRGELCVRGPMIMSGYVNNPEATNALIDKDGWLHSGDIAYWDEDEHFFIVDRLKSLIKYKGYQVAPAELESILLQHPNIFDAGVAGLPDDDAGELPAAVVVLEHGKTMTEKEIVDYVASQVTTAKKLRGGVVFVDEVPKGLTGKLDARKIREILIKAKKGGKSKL
#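 Material: Luciferase/luciferin reagent mix; Doses: test compounds dosed from 2 mM stocks in 100% DMSO; Schedule: 10 min incubation after luciferase reagent addition, room temperature; Measured by: luminescence from luciferase reaction; Read-out: luminescence gain marking luciferase activators.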
# FLuc inhib CS: inhibits firefly luciferase, flagging false hits in luciferase inhibition screens; ATPLite firefly luciferase biochemical luminescence, 10 min; inhibition, % at 10 µM; 1.5% of 200,000 active; AID 1006;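 active = inhibition above about 50% when tested at 10 µM, limit read from the data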
# TRAIL sens C8: caspase-8 TRAIL sensitization; NB7+C8 cells + TRAIL, ATPlite viability luminescence; inhibition (viability loss, TRAIL sensitization), % at 10 µM; 1% of 360,000 active;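 active = compounds causing at least 50% loss of cell viability in the single-dose screen, relative to plate controls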
# Starred values were filed as active, the others as inactive; x = no result given.
SMILES,iPSC survival up,PPC-1+TRAIL kill,MIN6 prolif,FLuc stim CS,FLuc inhib CS,TRAIL sens C8
O=C(N=C1SC2CS(=O)(=O)CC2N1c1ccccc1)C1CCCCC1 (centres undefined),0,x,1,x,x,2
Cc1cc2nc(NC(=O)C3(C)CCN(C)C3)[nH]c2cc1C (centres undefined),-3,x,x,x,x,-26
CSc1ccc(/C=N/NC(=O)c2cccc(O)c2)cc1,-4,54*,-3,0.1,91*,74*
CCOC(=O)c1c(C)c(C(=O)Nc2ccc3c(c2)OCO3)c(C)n1C,4,10,-1,1,3,4
CCc1ccc(/C=C2\SC(=S)N(CCCC(=O)Nc3ccccn3)C2=O)cc1,-3,7,-3,1,1,63*
Cc1ccc(S(=O)(=O)N2CCOCC2)cc1NC(=O)CNc1ccccc1N1CCCC1=O,0,x,1,x,x,-9
CC1(c2nnc(-c3ccc(F)cc3)o2)CC(c2ccc([N+](=O)[O-])cc2)=NO1 (centres undefined),0,-11,-3,x,x,-4
COCCNC(=O)C1(C)CCCN(C(=O)c2ccccc2OC)C1 (centres undefined),2,x,x,x,x,10
NS(=O)(=O)c1ccc(N/N=C/c2cn(-c3ccccc3)nc2-c2ccccc2)c([N+](=O)[O-])c1,0,28,-6,1,5,54*
Cc1ccc(Cn2cc(CN3CC(N4CCN(C5CCN(C)CC5)CC4)CS3(=O)=O)nn2)cc1 (centres undefined),-1,x,x,x,x,-4
c1ccc(-c2noc(CC3CCCCC3)n2)nc1,-1,0,-2,0.5,52*,21
CC1(c2ccccc2)C(C#N)C(=O)NC(=O)C1C#N (centres undefined),7,x,x,x,x,-4
COc1cccc2cc(C(=O)Nc3cccc(C)n3)c(=O)oc12,-3,5,-4,0.5,54*,10
COc1ccccc1OCC(=O)Nc1ccccn1,-1,41,-4,0.3,71*,26
COc1ccccc1N1CCN(c2ccc3ccccc3n2)CC1,-1,x,-4,x,x,48*
CC(=O)c1cccc(S(=O)(=O)NCCC(=O)NC2CCCCCC2)c1,-2,x,1,x,x,-13
O=C(CSc1nnc(NC(=O)c2ccccc2)s1)NCC1CCCO1 (centres undefined),0,x,-6,x,x,56*
Nc1ccc(-c2cnc3ccccc3n2)cc1,-1,x,0,x,x,-6
CN(C)/C=C/C(=O)c1ccc(-n2cccc2)cc1,-2,27,-3,0.2,85*,32
O=C(O)/C=C/C(=O)NNC(=O)c1cc(-c2ccccc2)n[nH]1,-3,22,-3,0.6,44,51*
CCc1nnc(NC(=O)c2nc(S(=O)(=O)Cc3ccccc3)ncc2Cl)s1,0,x,-5,x,x,94*
COc1ccc(/C=C/c2nnc(NC(C)=O)s2)cc1,-1,9,-4,x,x,34
COC(=O)c1ccc(COc2ccc(CNCc3ccc(Cl)cc3)cc2)cc1,-1,x,1,x,x,5
O=C(O)c1ccc(COc2ccccc2Cl)cc1,-3,21,-3,1,3,-12
Oc1ccccc1C1NN=C(c2ccccc2)S1 (centres undefined),-1,x,-4,x,x,70*
SMILES,iPSC survival up,PPC-1+TRAIL kill,MIN6 prolif,FLuc stim CS,FLuc inhib CS,TRAIL sens C8
O=C1/C(=C/c2cccnc2)CCC/C1=C\c1cccnc1,x,82*,x,1,3,x
CS(=O)(=O)Nc1cccc(NC(=O)C2Cc3c(-c4cccc(F)c4)ccnc3O2)c1 (centres undefined),-3,x,x,x,x,70*
COc1ccc(C(C)(C)C)cc1NC(=O)CCCN1C(=O)NC(C)(C)C1=O,0,x,-2,x,x,-12
COc1ccc(OCc2cccc(C(=O)Nn3cc([N+](=O)[O-])cn3)c2)cc1,4,37,-3,0.3,70*,28
COc1ccc(/C=C/C(=O)c2ccc([N+](=O)[O-])o2)cc1,-4,x,-8,x,x,51*
O=Nc1c(O)n(Cc2cccc(C(F)(F)F)c2)c2ccccc12,4,47,-4,1.1,-5,0
COc1ccc(-c2cc(C(=O)NC(C)c3ccccn3)c3ccccc3n2)cc1OC (centres undefined),0,x,5,x,x,29
O=[N+]([O-])c1ccc(SCc2ccco2)cc1N1CCOCC1,-1,17,-1,1,-2,0
O=C(COc1ccc2c(c1)OCO2)Nc1nccs1,-1,x,-3,x,x,53*
Cc1ccc(C(=O)OCC(=O)c2cc(C)n(CC3CCCO3)c2C)cc1 (centres undefined),0,17,-1,0.7,34,32
Cc1ccc(NC(=O)CCCc2ccccc2)c([N+](=O)[O-])c1,-1,x,0,x,x,-12
Cn1cccc1C(=O)C(=O)Nc1ccc(Cl)cc1,-2,31,-3,0.4,62*,29
O=C(Nc1ccc(Cl)c([N+](=O)[O-])c1)c1ccc(NCCCN2CCOCC2)c([N+](=O)[O-])c1,-4,12,-6,1.1,-11,56*
CC(=O)Nc1ccc2nc(-c3ccccn3)[nH]c2c1,-2,35,-2,0.5,51*,33
Cc1cc(/C=C2\NC(=O)N(Cc3ccc(Cl)cc3)C2=O)c(C)n1C,1,34,x,1.1,-9,-13
O=C(NN1CC(=O)N(c2cc(Cl)cc(Cl)c2)CC1=O)c1cccs1,0,19,-2,x,x,8
N/C(=N\OC(=O)c1cc(Br)ccc1Cl)c1ccccn1,-3,36,-3,0.5,52*,48
CCNc1cc(Nc2c(C)n(C)n(-c3ccccc3)c2=O)c([N+](=O)[O-])c2nonc12,0,-9,-1,x,x,9
O=C(CCCc1ccccc1)NCCc1ccccc1,-1,x,1,x,x,-14
Cc1c(C(=O)N2CCc3ccccc32)oc2ccccc12,-1,28,x,0.3,73*,61*
CCc1ccc(/C=C2\SC(=S)N(CCCC(=O)N(CCO)c3ccccc3)C2=O)cc1,0,x,x,x,x,92*
Cc1c(C(=O)O/N=C(\N)c2ccccn2)cccc1[N+](=O)[O-],0,48,-5,x,x,75*
CC(=O)c1cccc(NC(=O)Cn2cc3c(n2)CCCC3)c1,3,27,1,1,-3,-3
COc1cccc2sc(Nc3nnc(-c4ccc(F)cc4)o3)nc12,-1,-15,-6,0.7,28,10
O=C1C2C3C=CC(CC3)C2C(=O)N1/N=C/c1ccc(O)cc1 (centres undefined),-2,26,-1,0.4,63*,31
COc1ccc(C2=NN(C(=O)COC(=O)c3ccc(S(C)(=O)=O)c([N+](=O)[O-])c3)C(c3ccco3)C2)cc1 (centres undefined),0,x,-7,x,x,90*
COc1cccc(OC)c1C(=O)OCC(=O)NCC(C)C,0,16,-1,1.1,-8,0
CC(C)(C)OC(=O)C[C@H]1C/C=C\C[C@H](CC(=O)N(CCO)Cc2ccccc2)C(=O)N2CCC[C@H]2COC1=O,1,x,7,x,x,-3
